The inhibition is the relative decrease from the control value, in per cent.

A short description of assay [1]: inhibitors of TNFa-induced NFkB p65 translocation, primary screen, imaging, HUVEC, MLSMR starter and 10KST1 sets (AID 438;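 active means inhibition above 20% together with a positive visual image hit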;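 further: compound added about 3h40 before a 20 min TNFalpha stimulation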;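 on inhibition: signal is the nuclear over cytoplasmic p65 intensity ratio per well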). The note with it: HUVEC TNFa-induced p65 nuclear translocation; cell count: measured here: nuclei count (cytotoxicity indicator), at 2.08 µM; inhibition: at 2 µM, stronger effect = higher value, 0% TNFa-plus-vehicle, 100% no-TNFa wells.
A short description of assay [2]: endothelial E-selectin expression blockers – imaging, HUVEC, immunofluorescence, MLSMR starter and 10KST1 sets, primary screen (AID 487;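 active means visually confirmed hit in the image check and inhibition above 20%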;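 on inhibition: signal is fraction of cell area covered by stained E-selectin grains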;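 on nuclei count: 100% = median nuclei count of all wells on the same plate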). The note with it: HUVEC TNFalpha-induced E-selectin immunofluorescence imaging, at 2 µM; inhibition: stronger effect = higher value; nuclei count: measured here: cell number, toxicity.
Assay [3] is described as follows: Primary imaging screen for DUSP6 inhibitors that restore phospho-Erk in transfected HeLa cells, chemical complementation (AID 609;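 active means compounds giving at least 50% inhibition in the cell-based MKP-3 phosphatase rescue imaging test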;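 on inhibition: phospho-Erk level distribution per well compared with pooled transfected vehicle control wells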). The note with it: HeLa MKP-3 transfected, phospho-Erk imaging KS statistic, at 10 µM, cells stimulated with TPA for 15 min.
Assay [4] deals with Dual specificity protein phosphatase 6 (Homo sapiens) (UniProt Q16828). The assay is described as above. The note with it: HeLa MKP-3 transfected, phospho-Erk imaging KS statistic; at 10 µM; stronger effect = higher value; cells stimulated with TPA for 15 min.
Assay [5] addresses Voltage-gated potassium channel subunit beta-2 (Rattus norvegicus) (UniProt P62483). Description: inhibitors of rat Kvbeta2 reductase activity – biochemical, NADPH fluorescence, primary screen (AID 622;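 active means fluorescence slope higher than the sample average by over 3 SD, cut at about -0.22 in these data, passing the limit was not always enough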;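 further: slope of raw intensity against log time taken from 70 to 1610 s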). The note with it: recombinant KvBeta, 4-cyanobenzaldehyde reduction, at 10 µM, stronger effect = higher value.
Assay [6] shares this target. The assay can be described thus: enhancers of rat Kvbeta2 NADPH turnover – biochemical, NADPH fluorescence, primary screen (AID 623;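 active means NADPH fluorescence slope more negative than the mean of all samples by about 3 SD, 99.7% confidence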;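 further: fluorescence intensity change per second fitted from 20 to 320 s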). The note with it: Recombinant KvBeta, NADPH fluorescence decrease slope, 10 min; at 10 µM; stronger effect = lower value.
The target of assay [7] is Muscarinic acetylcholine receptor M4 (Homo sapiens) (UniProt P08173). Description: M4-linked GIRK flux change, two-sided – cell-based, HEK293 M4/GIRK, thallium flux, BTC-AM, M4 allosteric agonist project, primary screen (AID 625).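 Further: thallium influx through GIRK channels coupled to M4 in HEK293 cells with BTC-AM dye.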 The note with it: at 10 µM, actives lie on both sides. Summed up: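 System: HEK293 cells with M4 receptor and GIRK channels | Incubation: Cells overnight at 37 °C, BTC-AM loading 1 h, reads 2 min total | Technique: Kinetic BTC-AM fluorescence sampled at 1 Hz, 10 s pre-addition baseline | Measure: Post-addition slope, 15–24 s, of baseline-normalized fluorescence | Control set: Carbachol positive, DMSO negative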

A short description of assay [8]: inhibitors of larval lipid processing in zebrafish, primary screen, whole organism, PED6 fluorescence, gall bladder and intestine (AID 686;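 active means a full or partial loss of lipid-probe fluorescence in the fish gall bladder, intestine or both, judged by eye; inactive means no fluorescence loss, or compound toxic to the fish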;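 further: larvae 5 to 7 days old with five fish per well; signal comes from phospholipase A2 cleavage of quenched PED6 carried via bile; overnight exposure to compound and PED6 before scoring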). The settings on record: Zebrafish larvae PED6 lipid processing, fluorescence scoring; screened at 20 µM (by protocol). Summed up:
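Test system – live zebrafish larvae aged 5-7 days, whole organism · Buffer or medium – E3 fish medium · Reagent – quenched phospholipase substrate PED6, 100 nM final, ingested by larvae · Doses – 20 µM single dose · Incubation – overnight compound and PED6 incubation · Technique – visual fluorescence microscopy scoring of gall bladder, gut · Read-out basis – visual per-well fluorescence inhibition score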

The nature of assay [9]: loss of swimming-algae plug formation – whole organism, Chlamydomonas reinhardtii, WT vs cilia-less mutant, absorbance, 96-well, primary screen (AID 463189;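 active means inhibition at or above 50% relative to wild type and mutant plate controls; inactive means inhibition below 50%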;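 further: 0% = wild type cc124 cells in DMSO and 100% = ciliumless bld1 mutant cells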). The settings on record: Chlamydomonas reinhardtii gravitaxis, OD600 absorbance, 2 days; at 10 µM; stronger effect = higher value.
Where [10] appears, read: measured here: cell density z-score.
Where [11] appears, read: measured here: nuclear c-Myc green intensity z-score.
Where [12] appears, read: measured here: nuclear pErk red intensity z-score, stronger effect = higher value.

The structures appear in SMILES notation. The source made the active and inactive calls.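 How the source made its calls, unless noted: active means fluorescence slope after compound addition differing from the mean of all tested samples at 99.7% confidence, mostly higher but some lower; inactive means the rest.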

Sequence of Muscarinic acetylcholine receptor M4 (Homo sapiens) (P08173 whole entry, looked up): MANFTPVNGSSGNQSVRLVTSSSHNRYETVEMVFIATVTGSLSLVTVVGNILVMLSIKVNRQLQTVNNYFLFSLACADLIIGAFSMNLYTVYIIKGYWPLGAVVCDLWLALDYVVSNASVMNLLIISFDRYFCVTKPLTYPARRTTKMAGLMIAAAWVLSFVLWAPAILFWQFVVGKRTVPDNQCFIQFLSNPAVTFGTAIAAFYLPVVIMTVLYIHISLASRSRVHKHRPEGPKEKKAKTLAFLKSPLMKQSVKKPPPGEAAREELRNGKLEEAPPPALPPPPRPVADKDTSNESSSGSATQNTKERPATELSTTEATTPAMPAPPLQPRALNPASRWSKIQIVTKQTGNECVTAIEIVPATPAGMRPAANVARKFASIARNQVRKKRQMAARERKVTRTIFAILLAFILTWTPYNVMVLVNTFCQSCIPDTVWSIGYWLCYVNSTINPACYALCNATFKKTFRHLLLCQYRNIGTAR
Sequence of Voltage-gated potassium channel subunit beta-2 (Rattus norvegicus) (P62483 whole entry, looked up): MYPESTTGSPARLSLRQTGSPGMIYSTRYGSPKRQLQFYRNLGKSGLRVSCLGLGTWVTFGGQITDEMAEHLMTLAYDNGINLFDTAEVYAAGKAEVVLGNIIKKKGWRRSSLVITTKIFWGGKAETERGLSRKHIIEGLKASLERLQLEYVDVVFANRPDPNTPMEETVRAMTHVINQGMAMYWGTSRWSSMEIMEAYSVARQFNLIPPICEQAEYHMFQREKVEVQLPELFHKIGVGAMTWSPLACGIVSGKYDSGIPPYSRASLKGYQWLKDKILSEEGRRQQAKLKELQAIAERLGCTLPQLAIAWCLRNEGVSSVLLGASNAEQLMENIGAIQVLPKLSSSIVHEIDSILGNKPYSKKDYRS
Sequence of Dual specificity protein phosphatase 6 (Homo sapiens) (Q16828 whole entry, looked up): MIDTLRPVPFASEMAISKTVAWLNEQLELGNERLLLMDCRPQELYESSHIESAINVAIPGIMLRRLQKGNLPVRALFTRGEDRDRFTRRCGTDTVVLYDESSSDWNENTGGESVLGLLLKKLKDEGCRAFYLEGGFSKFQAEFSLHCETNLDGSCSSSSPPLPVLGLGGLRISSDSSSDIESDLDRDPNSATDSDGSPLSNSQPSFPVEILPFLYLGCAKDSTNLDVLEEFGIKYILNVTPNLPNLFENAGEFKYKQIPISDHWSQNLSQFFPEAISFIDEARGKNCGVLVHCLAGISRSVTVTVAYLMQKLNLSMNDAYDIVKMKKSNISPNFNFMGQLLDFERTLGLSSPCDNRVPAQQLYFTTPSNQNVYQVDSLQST

For the compound `CCc1nc2n[nH]c(N)c2c2c1CCCC2`, the cell count in assay [1] was 410. The inhibition in assay [1] is -3% (inactive); in assay [2] it was -224% (inactive); in [4], 5.42% (inactive); in [9], 2.25% (inactive). The compound also displayed a nuclei count in [2] of 194%. Besides, the z-score in assay [3] (setting [10]) is 1.38; in assay [3] (setting [11]), -1.2; in assay [3] (setting [12]), -1.94. Moreover, the figures for the fluorescence slope in [5] and in assay [7] were -0.476 (inactive) and 0.00476 (inactive), respectively. In addition, the NADPH fluorescence slope in [6] is -5.3e-05 (inactive). In addition, the outcome in assay [8] was “inactive; toxic”.
For the compound `CC1(C)NC(=O)N(CC(O)COc2cc3ccccc3cc2C(=O)N2CCCCC2)C1=O` (centres undefined), the cell count in assay [1] was 595. Further, the inhibition in [1] is -11.9% (inactive); in [2], 5.9% (inactive); in assay [4] it was 5.42% (inactive); in [9], 33.9% (inactive). In addition, the nuclei count in assay [2] was 157%. Besides, the z-score in assay [3] (setting [10]) was 0.439; in assay [3] (setting [11]) it was 1.12; in [3] (setting [12]) it was -0.435. Besides, the fluorescence slope is -0.383 (inactive) in assay [5] and 0.00552 (inactive) in assay [7]. Besides, the NADPH fluorescence slope in [6] is 2.1e-06 (inactive). Besides, the compound was classed as inactive in assay [8].
Turning to `COc1ccc(N2C(=O)CC(N(Cc3ccc(S(N)(=O)=O)cc3)C(C)=O)C2=O)cc1` (centres undefined), the cell count in assay [1] was found to be 550. Further, the inhibition was 4.1% (inactive) in assay [1], 19.1% (inactive) in assay [2], 20.2% (inactive) in assay [4] and 9.88% (inactive) in assay [9]. Further, the nuclei count in assay [2] amounted to 126%. Further, the z-score in assay [3] (setting [10]) is 0.546; in [3] (setting [11]), -0.739; in assay [3] (setting [12]), 0.891. The values for the fluorescence slope in assay [5] and in assay [7] were -0.481 (inactive) and 0.00578 (inactive), respectively. In assay [6], the NADPH fluorescence slope is -3.2e-05 (inactive). The outcome in [8] was inactive.
Regarding `CCOc1ccc(N=C2C(=O)N(CN3CCOCC3)c3ccccc32)cc1`, the cell count in assay [1] is 653. Besides, the inhibition in [1] was -4.3% (inactive); in assay [2], -371% (inactive); in assay [4], 10.1% (inactive); in assay [9], 9.3% (inactive). The compound further registered a nuclei count in [2] of 156%. Besides, the z-score in assay [3] (setting [10]) was 0.894; in [3] (setting [11]) it was -0.754; in assay [3] (setting [12]), -0.416. In addition, the results for the fluorescence slope in assay [5] and in [7] were -0.486 (inactive) and 0.00278 (inactive), respectively. Besides, the NADPH fluorescence slope in assay [6] was -7.9e-05 (inactive). Besides, in [8], the outcome was inactive.
Take `COC(=O)CCc1c(C)[nH]c(=S)[nH]c1=O`: the cell count in assay [1] came out at 364. Also, the inhibition is -0.7% (inactive) in [1], -74.5% (inactive) in assay [2], -4.78% (inactive) in assay [4] and -5.54% (inactive) in assay [9]. Moreover, the nuclei count in assay [2] turned out to be 111%. In addition, the z-score is -0.296 in assay [3] (setting [10]), -0.397 in [3] (setting [11]) and -1.03 in assay [3] (setting [12]). Also, the fluorescence slope was -0.521 (inactive) in assay [5] and 0.00625 (inactive) in [7]. Also, the NADPH fluorescence slope in [6] was -2.4e-05 (inactive). Also, in [8], the call was inactive.
Consider `COC(=O)CSc1nc2c(c(=O)n(C)c(=O)n2C)n1CCC(C)C`, for which the cell count in assay [1] turned out to be 599. Further, the inhibition in assay [1] was -7% (inactive); in assay [2], -120% (inactive); in assay [4], 3.42% (inactive); in [9], -12.3% (inactive). For the same compound, the nuclei count in [2] is 130%. The z-score in [3] (setting [10]) is -2.77; in assay [3] (setting [11]), 3.03; in assay [3] (setting [12]), -2.44. In addition, the fluorescence slope in [5] was -0.394 (inactive); in assay [7] it was 0.00549 (inactive). Besides, the NADPH fluorescence slope in assay [6] was 6.8e-06 (inactive). Further, the outcome in assay [8] was inactive.
Consider `COC(=O)c1ccc(C2/C(=C(\O)c3ccc4c(c3)OCCO4)C(=O)C(=O)N2CCCN(C)C)cc1` (centres undefined), for which, in [1], the cell count amounted to 366. Besides, the inhibition in assay [1] is -2.2% (inactive); in assay [2], 1.3% (inactive); in assay [4] it was 9.82% (inactive); in assay [9], 25% (inactive). Moreover, in assay [2], the nuclei count turned out to be 91.5%. For the same compound, the z-score is -1.2 in assay [3] (setting [10]), -0.278 in assay [3] (setting [11]) and 0.407 in assay [3] (setting [12]). The fluorescence slope is -0.442 (inactive) in assay [5] and 0.00519 (inactive) in assay [7]. In addition, the NADPH fluorescence slope in [6] was -0.000114 (inactive). Moreover, the result in assay [8] was inactive.
As for `COC(=O)c1[nH]c(C)c(/C(O)=C2\C(=O)C(=O)N(CCN3CCOCC3)C2c2ccccc2OC)c1C` (centres undefined), in assay [1], the cell count came to 610. Moreover, the inhibition was -6% (inactive) in assay [1], -13.3% (inactive) in assay [2], -7.28% (inactive) in assay [4] and 5.11% (inactive) in [9]. Besides, the nuclei count in [2] amounted to 168%. Besides, the z-score in [3] (setting [10]) was -1.87; in [3] (setting [11]) it was 0.251; in [3] (setting [12]), -0.629. Besides, the values for the fluorescence slope in [5] and in assay [7] were -0.491 (inactive) and 0.00635 (inactive), respectively. For the same compound, in assay [6], the NADPH fluorescence slope was -0.000142 (inactive). Besides, in [8], the result was inactive.
For `COc1ccccc1C1/C(=C(/O)c2ccc(OC(C)C)cc2)C(=O)C(=O)N1c1cc(C)on1` (centres undefined), the cell count in [1] came out at 437. For the same compound, the inhibition in [1] is -8.5% (inactive); in assay [2] it was -118% (inactive); in [4] it was 9.37% (inactive); in assay [9], -0.61% (inactive). This compound also gave a nuclei count in assay [2] of 148%. Also, the figures for the z-score in assay [3] (setting [10]), in [3] (setting [11]) and in assay [3] (setting [12]) were 1.18, -0.452 and -0.964, respectively. Further, the fluorescence slope is -0.438 (inactive) in [5] and 0.006 (inactive) in [7]. The NADPH fluorescence slope in assay [6] is -0.000335 (active). Also, the result in assay [8] was inactive.
Consider `CC1(C)Cc2c(c(-c3ccco3)[nH]c(=O)c2C#N)CS1`, for which, in assay [1], the cell count came to 706. Also, the inhibition in assay [1] is -0.5% (inactive); in [2] it was -101% (inactive); in [4], -11.5% (inactive); in [9] it was 3.67% (inactive). This compound also returned a nuclei count in assay [2] of 143%. Besides, the z-score was 0.203 in assay [3] (setting [10]), 0.427 in assay [3] (setting [11]) and 1.52 in assay [3] (setting [12]). Moreover, the values for the fluorescence slope in [5] and in assay [7] were -0.388 (inactive) and 0.00494 (inactive), respectively. For the same compound, the NADPH fluorescence slope in assay [6] is -9.3e-05 (inactive). In addition, in [8], the result was inactive.
On to `CCCC(CCC(=O)Nc1ccc(C(=O)OC)cc1)C(=O)O` (centres undefined), for which the cell count in assay [1] was determined as 402. Moreover, the inhibition in assay [1] is -5.3% (inactive); in assay [2], -85.5% (inactive); in [4] it was 26.5% (inactive); in [9], -1.65% (inactive). This compound also returned a nuclei count in assay [2] of 145%. The values for the z-score in [3] (setting [10]), in [3] (setting [11]) and in [3] (setting [12]) were 0.89, -1.82 and 0.0137, respectively. Besides, the figures for the fluorescence slope in assay [5] and in assay [7] were -0.445 (inactive) and 0.00528 (inactive), respectively. Further, the NADPH fluorescence slope in assay [6] is -8.7e-05 (inactive). In addition, in assay [8], the call was inactive.
With `COc1ccc(OC)c(C2/C(=C(/O)c3ccccc3)C(=O)C(=O)N2Cc2ccco2)c1` (centres undefined), the cell count in [1] turned out to be 675. The inhibition in [1] was -11.7% (inactive); in assay [2] it was -58% (inactive); in assay [4], -11.4% (inactive); in assay [9] it was 5.53% (inactive). In [2], this compound returned a nuclei count of 169%. Further, the z-score was 0.317 in assay [3] (setting [10]), -0.841 in assay [3] (setting [11]) and 0.437 in [3] (setting [12]). For the same compound, the fluorescence slope in [5] was -0.522 (inactive); in [7], 0.00485 (inactive). Further, the NADPH fluorescence slope in assay [6] is -2.7e-05 (inactive). Also, the outcome in [8] was inactive.
With `CCOC(=O)c1[nH]c2ccc(C)cc2c1N=CN(CC)CC`, the cell count in assay [1] amounted to 681. Further, the inhibition in assay [1] was -16.8% (inactive); in [2], -97.9% (inactive); in assay [4] it was 3.97% (inactive); in assay [9], -5% (inactive). Also, the nuclei count in [2] amounted to 174%. In addition, the figures for the z-score in assay [3] (setting [10]), in assay [3] (setting [11]) and in assay [3] (setting [12]) were -1.2, 1.5 and 0.686, respectively. Besides, the values for the fluorescence slope in assay [5] and in assay [7] were -0.474 (inactive) and 0.00485 (inactive), respectively. Further, in assay [6], the NADPH fluorescence slope is -7.5e-05 (inactive). The compound was classed as inactive in assay [8].

Values taken from PubChem BioAssay.
